Here are results for seven compounds from PMC10061536 (ACS Omega, 2023).

In brackets after ≈: the same amount, converted by molar mass.

Series [1] has as its target Bovine serum albumin (BSA)-glucose model (Bos taurus, UniProt P02769). Description: In vitro anti-glycation assay, BSA-glucose model. The class given is biochemical. The note with it: for inhibition at 100 ppm / inhibition at 200 ppm / inhibition at 400 ppm / inhibition at 600 ppm / inhibition at 800 ppm / inhibition at 1000 ppm: read-out: % age antiglycation inhibition. The procedure, abridged: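 Glycation is read by measuring the fluorescence of glycated products on a spectrofluorometer.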

For series [2], the system named is glycation. The note with it: read-out: IC50, antiglycation; cited from earlier work.
In series [3] the test system is glycation. The note with it: cited from earlier work.
A further series relates to α-amylase. Description: α-Amylase inhibition assay. The class given is biochemical. The note with it: for IC50: read-out: IC50 ± SEM, α-amylase inhibition.
Series [4] can be described thus: DPPH radical scavenging assay. The note with it: for percentage antioxidant potential: at tested concentrations, IC50 not calculated; for IC50: read-out: IC50 (mM ± SEM), DPPH scavenged by 50%. The procedure, abridged:
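Radical scavenging of DPPH by the test compound, with ascorbic acid as the reference.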

Bovine serum albumin (BSA)-glucose model, sequence (P02769 25-607): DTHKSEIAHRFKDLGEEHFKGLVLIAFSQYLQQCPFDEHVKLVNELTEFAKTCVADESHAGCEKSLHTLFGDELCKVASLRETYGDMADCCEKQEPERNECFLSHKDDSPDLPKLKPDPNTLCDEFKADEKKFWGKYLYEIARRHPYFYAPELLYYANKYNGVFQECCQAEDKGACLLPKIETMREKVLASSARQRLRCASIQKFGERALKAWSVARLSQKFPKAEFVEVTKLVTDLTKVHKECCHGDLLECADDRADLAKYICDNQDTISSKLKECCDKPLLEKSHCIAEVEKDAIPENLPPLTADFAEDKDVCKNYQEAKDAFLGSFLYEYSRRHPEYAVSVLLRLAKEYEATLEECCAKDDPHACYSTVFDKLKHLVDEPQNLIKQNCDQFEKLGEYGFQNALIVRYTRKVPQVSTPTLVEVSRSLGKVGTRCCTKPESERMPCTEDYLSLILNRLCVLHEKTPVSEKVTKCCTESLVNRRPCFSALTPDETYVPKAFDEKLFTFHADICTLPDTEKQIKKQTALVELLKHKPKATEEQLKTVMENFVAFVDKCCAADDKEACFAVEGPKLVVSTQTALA

As usually defined, the IC50 is the concentration needed to halve the response being measured. On to `N=C(N)NN` [amino guanidine, reference compound], for which the “% age antiglycation inhibition” value amounted to 85.190% in series [1] (100 ppm); 86.141% in series [1] (200 ppm); 87.143% in series [1] (400 ppm); 88.011% in series [1] (600 ppm); 88.866% in series [1] (800 ppm); 89.657% in series [1] (1000 ppm). Moreover, the IC50 in the series on glycation [2] is 25.5 ± 0.337 µM. Moreover, the “IC50, antiglycation” value in the series on glycation [3] was 394 ± 1 µg/mL (≈ 5.32 mM).
In general, inhibition refers to the percentage by which the read-out fell short of the control. Turning to `Cc1ccc(C=NNc2nc(-c3ccc(F)cc3)cs2)o1` [3e, 4-(4-Fluorophenyl)-2-(2-((5-methylfuran-2-yl)methylene)hydrazinyl)thiazole], the results for the “% age α-amylase inhibition” value in the series with α-amylase (1 μM), in the series on α-amylase (5 μM) and in the series on α-amylase (10 μM) were 30.06%, 41.20% and 57.45%, respectively. In addition, on α-amylase, the IC50 came out at 7.77 ± 0.01 µM. Also, the inhibition at 100 ppm in series [1] amounted to 68.7%. Moreover, the inhibition at 200 ppm in series [1] was found to be 69.7%. In addition, in series [1], the inhibition at 400 ppm was 70.7%. Also, the inhibition at 600 ppm in series [1] turned out to be 71.8%. Moreover, the inhibition at 800 ppm in series [1] is 72.8%. Besides, the inhibition at 1000 ppm in series [1] was 73.7%. Besides, the “% age antioxidant potential” value in series [4] (3 mM) was found to be 0.00%; in series [4] (6 mM), 8.26%; in series [4] (9 mM), 19.32%; in series [4] (12 mM) it was 44.74%; in series [4] (15 mM), 49.04%. For the same compound, in series [4], the percentage antioxidant potential entry was “less than 50%”.
On to `Fc1ccc(-c2csc(NN=Cc3ccc(C(F)(F)F)cc3)n2)cc1` [3d, 4-(4-Fluorophenyl)-2-(2-(4-(trifluoromethyl)benzylidene)hydrazinyl)thiazole], for which the “% age α-amylase inhibition” value in the series with α-amylase (1 μM) stood at 36.97%; with α-amylase (5 μM) it was 49.93%; in the series with α-amylase (10 μM), 62.35%. The figures for the IC50 (on α-amylase; in series [4]) were 6.92 ± 0.12 µM and 10.68 ± 0.08 mM, respectively. Also, the inhibition at 100 ppm in series [1] was found to be 87.4%. Further, in series [1], the inhibition at 200 ppm is 87.9%. Further, the inhibition at 400 ppm in series [1] stood at 89%. Besides, in series [1], the inhibition at 600 ppm worked out at 89.5%. Also, the inhibition at 800 ppm in series [1] came out at 90.9%. Besides, in series [1], the inhibition at 1000 ppm was 92.3%. Also, the “% age antioxidant potential” value is listed as 23.48% in series [4] (3 mM); 34.45% in series [4] (6 mM); 45.32% in series [4] (9 mM); 56.39% in series [4] (12 mM); 63.78% in series [4] (15 mM).
`COc1cc(Br)c(C=NNc2nc(-c3ccc(F)cc3)cs2)cc1OC` [3a, 2-(2-(2-Bromo-4,5-dimethoxybenzylidene)hydrazinyl)-4-(4-fluorophenyl)thiazole]: the figures for the “% age α-amylase inhibition” value in the series on α-amylase (1 μM), in the series on α-amylase (5 μM) and in the series on α-amylase (10 μM) were 35.96%, 51.11% and 69.11%, respectively. Besides, the IC50 on α-amylase was determined as 6.41 ± 0.09 µM; in series [4] it was 12.39 ± 0.1 mM. Further, the inhibition at 100 ppm in series [1] came to 80.9%. Besides, the inhibition at 200 ppm in series [1] worked out at 82.1%. Besides, the inhibition at 400 ppm in series [1] is 84.8%. For the same compound, the inhibition at 600 ppm in series [1] stood at 85.9%. Also, the inhibition at 800 ppm in series [1] came to 87%. In addition, in series [1], the inhibition at 1000 ppm came out at 89.9%. For the same compound, the “% age antioxidant potential” value in series [4] (3 mM) was 0.00%; in series [4] (6 mM), 18.82%; in series [4] (9 mM), 32.72%; in series [4] (12 mM), 47.58%; in series [4] (15 mM), 67.95%.
For the compound `Fc1ccc(-c2csc(NN=Cc3ccc[nH]3)n2)cc1` [3m, 2-(2-((1H-Pyrrol-2-yl)methylene)hydrazinyl)-4-(4-fluorophenyl)thiazole], the figures for the “% age α-amylase inhibition” value with α-amylase (1 μM), in the series with α-amylase (5 μM) and in the series on α-amylase (10 μM) were 42.76%, 52.79% and 63.94%, respectively. Besides, at α-amylase, the IC50 was determined as 6.66 ± 0.13 µM. Besides, the inhibition at 100 ppm in series [1] is 76.8%. Besides, the inhibition at 200 ppm in series [1] was found to be 78.8%. Besides, the inhibition at 400 ppm in series [1] amounted to 82.5%. For the same compound, the inhibition at 600 ppm in series [1] came out at 84%. In addition, in series [1], the inhibition at 800 ppm came out at 86.1%. Also, the inhibition at 1000 ppm in series [1] worked out at 88.8%. In addition, the “% age antioxidant potential” value is 0.00% in series [4] (3 mM); 0.00% in series [4] (6 mM); 0.00% in series [4] (9 mM); 15.13% in series [4] (12 mM); 31.05% in series [4] (15 mM). Further, in series [4], the percentage antioxidant potential result is given as “less than 50%”.
On to `CC(=NNc1nc(-c2ccc(F)cc2)cs1)c1cccc(Br)c1` [3f, 2-(2-(1-(3-Bromophenyl)ethylidene)hydrazinyl)-4-(4-fluorophenyl)thiazole], for which the results for the “% age α-amylase inhibition” value with α-amylase (1 μM), in the series on α-amylase (5 μM) and with α-amylase (10 μM) were 34.92%, 51.68% and 62.28%, respectively. Further, the IC50 at α-amylase was determined as 6.88 ± 0.16 µM. The inhibition at 100 ppm in series [1] stood at 84.1%. Moreover, in series [1], the inhibition at 200 ppm is 86.7%. In addition, in series [1], the inhibition at 400 ppm was 87.3%. Moreover, the inhibition at 600 ppm in series [1] is 88%. Besides, the inhibition at 800 ppm in series [1] worked out at 90.4%. The inhibition at 1000 ppm in series [1] was 91.3%. For the same compound, the “% age antioxidant potential” value is reported as 0.00% in series [4] (3 mM); 0.00% in series [4] (6 mM); 19.48% in series [4] (9 mM); 28.70% in series [4] (12 mM); 40.73% in series [4] (15 mM). Moreover, the percentage antioxidant potential result in series [4] is given as “less than 50%”.
Turning to `Fc1ccc(-c2csc(NN=Cc3ccccc3C(F)(F)F)n2)cc1` [3k, 4-(4-Fluorophenyl)-2-(2-(2-(trifluoromethyl)benzylidene)hydrazinyl)thiazole], the “% age α-amylase inhibition” value stood at 47.84% with α-amylase (1 μM), 57.72% in the series with α-amylase (5 μM) and 70.90% in the series on α-amylase (10 μM). The IC50 on α-amylase stood at 6.03 ± 0.04 µM. Besides, in series [1], the inhibition at 100 ppm came to 87.4%. Further, the inhibition at 200 ppm in series [1] turned out to be 87.9%. For the same compound, the inhibition at 400 ppm in series [1] worked out at 88.8%. Besides, the inhibition at 600 ppm in series [1] amounted to 89.2%. The inhibition at 800 ppm in series [1] was 90%. Moreover, the inhibition at 1000 ppm in series [1] is 91.6%. In addition, the “% age antioxidant potential” value in series [4] (3 mM) came out at 0.00%; in series [4] (6 mM), 14.08%; in series [4] (9 mM) it was 21.05%; in series [4] (12 mM) it was 30.92%; in series [4] (15 mM), 48.28%. Moreover, the percentage antioxidant potential result in series [4] is recorded as “less than 50%”.
